In test [1] the test system is HBMEC-2. Put plainly: Protection against H2O2-induced apoptosis in human HBMEC2 cells assessed as reduction in cell shrinkage at 1.56 to 6.25 uM preincubated for 24 hrs followed by H2O2 addition and measured after 4 hrs by Giemsa staining based inverted phase contrast microscopic analysis. In kind it is functional. In short, it runs like this: (§1)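 Cells at 3.5×10^4 cells/mL in 24-well plates were pretreated 24 h with compound at three concentrations, then H2O2 (4.8 mM stock) for 4 h. After PBS washes, cells were fixed in 4% paraformaldehyde/70% cold ethanol for 10 min. Staining was 6% Giemsa or DAPI for 5 min in the dark. Random fields were photographed at 200× by microscope, alongside control and model groups.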

Test [2] has as its system SH-SY5Y. Put plainly: Protection against H2O2-induced apoptosis in human SH-SY5Y cells assessed as reduction in cell shrinkage at 1.56 to 6.25 uM preincubated for 24 hrs followed by H2O2 addition measured after 4 hrs by Giemsa staining based inverted phase contrast microscopic analysis. In kind it is functional. The method in brief:
as §1

The nature of test [3]: Inhibition of H2O2-induced apoptosis in human HBMEC2 cells assessed as necrotic cells at 1.56 uM preincubated for 24 hrs followed by H2O2 addition measured after 4 hrs by Annexin V-FITC/propidium iodide staining based flow cytometry (reference value: 0.4 %). Also noted: scale not given: the % may be the effect or the level left. In kind it is functional, HBMEC-2. In short, it runs like this: (§2)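 Cells were seeded at 3.5×10^4 cells/mL in 6-well plates at 37 °C, 5% CO2. Compound was added at three concentrations for 24 h, then H2O2 (4.8 mM stock solution) to model and drug wells for 4 h. Cells were collected, washed in cold PBS and resuspended in annexin-binding buffer. Staining was annexin V-FITC 10 min, then PI 5 min, in the dark, followed by flow cytometry with quadrant gating.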
(Flow cytometry measures light scatter and fluorescence of single cells or particles in a stream.)

Test [4] is described as follows: Inhibition of H2O2-induced apoptosis in human HBMEC2 cells assessed as normal cells at 6.25 uM preincubated for 24 hrs followed by H2O2 addition measured after 4 hrs by Annexin V-FITC/propidium iodide staining based flow cytometry (reference value: 62.1 %). In kind it is functional, HBMEC-2. Also noted: scale not given: the % may be the effect or the level left. The method in brief: as §2

Test [5] relates to SH-SY5Y. Put plainly: Inhibition of H2O2-induced apoptosis in human SH-SY5Y cells preincubated for 24 hrs followed by H2O2 addition measured after 4 hrs by Annexin V-FITC/propidium iodide staining based flow cytometry. Type of test: functional, cell-based. In short, it runs like this:
as §2

Each structure is given as a SMILES string. Active and inactive are the calls of the source. The rule behind the calls is not given here.

As for `COc1cc(CNC(=O)/C=C/c2cc(OC)c(OC)cc2OC)ccc1O`, the outcome in test [1] and in test [2] was Active. Besides, the Activity in test [3] is 1%; in test [4], 81.4%. In addition, in test [5], the inhibition result was “Dose-dependent effect”.

For the origin of these results see ChEMBL document CHEMBL4406851, “Design, synthesis and biological evaluation of cinnamic acid derivatives with synergetic neuroprotection and angiogenesis effect” (Eur J Med Chem, 2019).
